Assay results published in ChEMBL document CHEMBL1155468, “Syntheses and evaluation of anticonvulsant profile and teratogenicity of novel amide derivatives of branched aliphatic carboxylic acids with 4-aminobenzensulfonamide” (J Med Chem, 2010).
Active and inactive are the calls of the source. No cut-off for these calls is given here.

What was measured:
Mus musculus [1] = test: Anticonvulsant activity in CF1 albino mouse assessed as inhibition of subcutaneous pentylenetetrazole-induced seizures at 30 mg/kg, ip after 0.5 hrs; type: functional, organism-based; set-up: dose 30 mg/kg
In short: (§1)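 Adult male CF no. 1 albino mice (18-25 g) dosed ip with compound suspended in 0.5% methylcellulose (0.01 mL/g). Convulsant: pentylenetetrazol dissolved in 0.9% saline as a 0.85% solution for mice, given subcutaneously.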

Mus musculus [2] = test: Anticonvulsant activity in CF1 albino mouse assessed as inhibition of subcutaneous pentylenetetrazole-induced seizures at 30 mg/kg, ip after 4 hrs; type: functional, organism-based; set-up: dose 30 mg/kg; in short: as §1
Mus musculus [3] = test: Anticonvulsant activity in CF1 albino mouse assessed as inhibition of subcutaneous pentylenetetrazole-induced seizures at 100 mg/kg, ip after 4 hrs; type: functional, organism-based; set-up: dose 100 mg/kg; in short: as §1
Mus musculus [4] = test: Teratogenic effect in SWV mouse assessed as resorptions at 325 mg/kg, ip administered on morning of day 8 of gestation; type: toxicity, organism-based; set-up: dose 325 mg/kg, route intraperitoneal; settings: in vivo
Mus musculus [5] = test: Teratogenic effect in SWV mouse assessed as resorptions at 164 mg/kg, ip administered on morning of day 8 of gestation; type: toxicity, organism-based; set-up: dose 164 mg/kg, route intraperitoneal; settings: in vivo
Mus musculus [6] = test: Teratogenic effect in SWV mouse assessed as fetuses with neural tube deffects at 325 mg/kg, ip administered on morning of day 8 of gestation; type: toxicity, organism-based; set-up: dose 325 mg/kg, route intraperitoneal; settings: in vivo
Mus musculus [7] = test: Teratogenic effect in SWV mouse assessed as fetuses with neural tube deffects at 164 mg/kg, ip administered on morning of day 8 of gestation; type: toxicity, organism-based; set-up: dose 164 mg/kg, route intraperitoneal; settings: in vivo
Mus musculus [8] = test: Teratogenic effect in SWV mouse assessed as live fetuses at 325 mg/kg, ip administered on morning of day 8 of gestation; type: toxicity, organism-based; set-up: dose 325 mg/kg, route intraperitoneal; settings: in vivo
Mus musculus [9] = test: Teratogenic effect in SWV mouse assessed as live fetuses at 164 mg/kg, ip administered on morning of day 8 of gestation; type: toxicity, organism-based; set-up: dose 164 mg/kg, route intraperitoneal; settings: in vivo
Mus musculus [10] = test: Anticonvulsant activity in CF1 albino mouse assessed as inhibition of maximal electroshock-induced seizures at 30 mg/kg, ip after 0.5 hrs; type: functional, organism-based; set-up: dose 30 mg/kg
In short: (§2)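 Test compounds suspended in 0.5% methylcellulose and given ip to adult male CF no. 1 albino mice (18-25 g) at 0.01 mL/g body weight before maximal electroshock challenge.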

Mus musculus [11] = test: Anticonvulsant activity in CF1 albino mouse assessed as inhibition of maximal electroshock-induced seizures at 100 mg/kg, ip after 0.5 hrs; type: functional, organism-based; set-up: dose 100 mg/kg; in short: as §2
Mus musculus [12] = test: Anticonvulsant activity in CF1 albino mouse assessed as inhibition of maximal electroshock-induced seizures at 300 mg/kg, ip after 0.5 hrs; type: functional, organism-based; set-up: dose 300 mg/kg; in short: as §2
Mus musculus [13] = test: Anticonvulsant activity in CF1 albino mouse assessed as inhibition of maximal electroshock-induced seizures at 30 mg/kg, ip after 4 hrs; type: functional, organism-based; set-up: dose 30 mg/kg; in short: as §2
Mus musculus [14] = test: Anticonvulsant activity in CF1 albino mouse assessed as inhibition of maximal electroshock-induced seizures at 100 mg/kg, ip after 4 hrs; type: functional, organism-based; set-up: dose 100 mg/kg; in short: as §2
Mus musculus [15] = test: Anticonvulsant activity in CF1 albino mouse assessed as inhibition of maximal electroshock-induced seizures at 300 mg/kg, ip after 4 hrs; type: functional, organism-based; set-up: dose 300 mg/kg; in short: as §2
Mus musculus [16] = test: Anticonvulsant activity in CF1 albino mouse assessed as inhibition of subcutaneous pentylenetetrazole-induced seizures at 300 mg/kg, ip after 4 hrs; type: functional, organism-based; set-up: dose 300 mg/kg; in short: as §1
Mus musculus [17] = test: Neurotoxicity in CF1 albino mouse assessed as motor impairment at 30 mg/kg, ip after 0.5 hrs; type: toxicity, organism-based; set-up: dose 30 mg/kg, route intraperitoneal; settings: in vivo
Mus musculus [18] = test: Neurotoxicity in CF1 albino mouse assessed as motor impairment at 100 mg/kg, ip after 0.5 hrs; type: toxicity, organism-based; set-up: dose 100 mg/kg, route intraperitoneal; settings: in vivo
Mus musculus [19] = test: Neurotoxicity in CF1 albino mouse assessed as motor impairment at 30 mg/kg, ip after 4 hrs; type: toxicity, organism-based; set-up: dose 30 mg/kg, route intraperitoneal; settings: in vivo
Mus musculus [20] = test: Neurotoxicity in CF1 albino mouse assessed as motor impairment at 100 mg/kg, ip after 4 hrs; type: toxicity, organism-based; set-up: dose 100 mg/kg, route intraperitoneal; settings: in vivo
Rattus norvegicus [21] = species on record: Rattus norvegicus; test: Protective index, ratio of TD50 for rat to ED50 for maximal electroshock-induced rat seizure model
Rattus norvegicus [22] = test: Neurotoxicity in Sprague-Dawley rat assessed as motor impairment at 30 mg/kg, po after 0.25 to 4 hrs; settings: in vivo
Rattus norvegicus [23] = test: Anticonvulsant activity in po dosed rat assessed as inhibition of maximal electroshock-induced seizures
Rattus norvegicus [24] = test: Anticonvulsant activity in Sprague-Dawley rat assessed as inhibition of maximal electroshock-induced seizures at 30 mg/kg, po after 1 hr
Rattus norvegicus [25] = test: Anticonvulsant activity in Sprague-Dawley rat assessed as inhibition of maximal electroshock-induced seizures at 30 mg/kg, po after 4 hrs
Rattus norvegicus [26] = test: Anticonvulsant activity in Sprague-Dawley rat assessed as inhibition of maximal electroshock-induced seizures at 30 mg/kg, po after 30 mins
Rattus norvegicus [27] = test: Anticonvulsant activity in Sprague-Dawley rat assessed as inhibition of maximal electroshock-induced seizures at 30 mg/kg, po after 15 mins

CCCCC(CC)C(=O)Nc1ccc(S(N)(=O)=O)cc1 (configuration not stated)
Activity (Mus musculus [1]): inactive | Activity (Mus musculus [2]): inactive | Activity (Mus musculus [3]): inactive | Activity (Mus musculus [4]): 74.2% | Activity (Mus musculus [5]): 19.2% | Activity (Mus musculus [6]): 14.7% | Activity (Mus musculus [7]): 5.2% | Activity (Mus musculus [8]): 25.8% | Activity (Mus musculus [9]): 80.8% | Activity (Mus musculus [10]): inactive | Activity (Mus musculus [11]): Active | Activity (Mus musculus [12]): Active | Activity (Mus musculus [13]): inactive | Activity (Mus musculus [14]): Active | Activity (Mus musculus [15]): Active | Activity (Mus musculus [16]): inactive | Activity (Mus musculus [17]): Non-toxic | Activity (Mus musculus [18]): Non-toxic | Activity (Mus musculus [19]): Non-toxic | Activity (Mus musculus [20]): Non-toxic | Ratio TD50/ED50 (Rattus norvegicus [21]): >21 | Activity (Rattus norvegicus [22]): Non-toxic | ED50 (Rattus norvegicus [23]): 23.9 mg/kg | Activity (Rattus norvegicus [24]): Active | Activity (Rattus norvegicus [25]): Active | Activity (Rattus norvegicus [26]): inactive | Activity (Rattus norvegicus [27]): inactive
